We go through 97 molecules from ChEMBL document CHEMBL4513216, “Probing the Open Global Health Chemical Diversity Library for Multistage-Active Starting Points for Next-Generation Antimalarials” (ACS Infect Dis, 2020).

The nature of the series: Toxicity liver stage against HepG2, at 10uM. Details: test concentration 10 uM, cell line HepG2-A16-CD81EGFP. It is filed as cell-based. The note with it: human, HepG2-A16-CD81EGFP cells; read-out: INHIBITION
Summed up: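 Uninfected HepG2-A16-CD81EGFP cells, 3 × 10^3 per well, 1536-well, plated on prespotted compound at 10 μM final, parasite-free screening media added to match infected plates; puromycin 10 μM positive, DMSO 0.5% negative; run in parallel with 48 h PbLuc assay at 37 °C, 5% CO2; viability by CellTiter-Glo luminescence, normalized to controls.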
For `CCOC(=O)CNC(=O)NCc1cc(C)n(-c2ccc(OC)cc2)c1C`, the cytotoxicity at 10 µM came out at 8.27%.

`CC(=O)Nc1cccc2c1ccn2CC(=O)NC(C)C`: the cytotoxicity at 10 µM was -7.79%.

With `CCC(=O)N1CCC2(COCc3c(C)nc(NCc4ccco4)nc32)C1` (configuration not stated), the cytotoxicity at 10 µM came to 1.75%.

For the molecule `CC(C)NC(=O)N1CCC2(CCCO2)C1` (configuration not stated), the cytotoxicity at 10 µM was found to be 3.14%.

Turning to `Fc1cccc(CNCC2Cn3nncc3CO2)c1` (configuration not stated), the cytotoxicity at 10 µM amounted to 10.9%.

Consider `CN(Cc1cccnc1)C1CC2(CCN(C(=O)c3cnccn3)CC2)C1`, for which the cytotoxicity at 10 µM was -0.733%.

With `CCOC(=O)C1CCN(C(=O)Cn2ccc3cc(Br)ccc32)CC1`, the cytotoxicity at 10 µM was -8.23%.

For the molecule `COC(=O)CNC(=O)CSCc1nc(O)c2c(C)c(C)sc2n1`, the cytotoxicity at 10 µM is 0.562%.

Regarding `c1ccc2c(N3CCOCC3)cnnc2c1`, the cytotoxicity at 10 µM was -6.06%.

For `CCn1nc(C)c2ncnc(N(C)C)c21`, the cytotoxicity at 10 µM was 3.18%.

On to `CCc1noc(C2CCCCN2C(=O)c2ccoc2C)n1` (configuration not stated), for which the cytotoxicity at 10 µM turned out to be 12.5%.

With `O=C(O)[C@H]1OCC(=O)N(Cc2cccc(Cl)c2)[C@@H]1c1ccccc1`, the cytotoxicity at 10 µM came to 7.35%.

In the case of `NC(=O)C1CN(C(=O)c2ccc(F)cc2)CCN1CCc1ccccc1` (configuration not stated), the cytotoxicity at 10 µM stood at 2.77%.

As for `O=C(O)c1ccccc1-c1ccc(CN2CCOCC2)cn1`, the cytotoxicity at 10 µM was -1.1%.

On to `O=C(O)c1ccccc1-c1cnc(Cn2c(=O)cc[nH]c2=O)s1`, for which the cytotoxicity at 10 µM worked out at 2.95%.

`CN(C)C(=O)CN1CCC2(CC1)C[C@@H](O)[C@H](c1ccccc1)NC2=O`: the cytotoxicity at 10 µM is -22.4%.

Turning to `Cc1cccc2nc(C(=O)N3CCCC[C@]4(C)NC(=O)CC[C@H]34)cn12`, the cytotoxicity at 10 µM is -13.7%.

In the case of `CCc1nnc(Nc2cccc(C3CCN(C(=O)CN(C)C)CC3)n2)s1`, the cytotoxicity at 10 µM is -39.1%.

In the case of `O=C(O)C1(Cc2cc(-c3ccccc3F)no2)CCOCC1`, the cytotoxicity at 10 µM was -9.41%.

`COc1ccc(CN(Cc2cn(C)nc2C)CC2CCCO2)c(OC)c1` (configuration not stated): the cytotoxicity at 10 µM was -7.3%.

Regarding `COc1ncc(C(=O)N2CCC(c3nc(C)n4ccsc34)CC2)cn1`, the cytotoxicity at 10 µM is -17.4%.

On to `CNc1ccc(CC2CCCN(C(=O)c3c(C)noc3C)C2)nn1` (configuration not stated), for which the cytotoxicity at 10 µM was -5%.

For `Cn1cncc1CN1CC[C@](C)(O)[C@@H](Oc2cccc(F)c2)C1`, the cytotoxicity at 10 µM is -8.49%.

As to `Cn1ccnc1CC1CCCN(C(=O)Cc2ccccc2)C1` (configuration not stated), the cytotoxicity at 10 µM is -4.14%.

With `COCCN1CCCC(c2nccnc2Nc2nc(C)cs2)C1` (configuration not stated), the cytotoxicity at 10 µM is -7.16%.

With `Cc1ccc(C(=O)N2CCCCC2CN(C)C)cc1` (configuration not stated), the cytotoxicity at 10 µM was -9.98%.

With `COCCn1c(C(=O)NCC(C)C(=O)O)cc2ccccc21` (configuration not stated), the cytotoxicity at 10 µM stood at 2.64%.

As to `NC(=O)N1CCCC(C(=O)NCCOc2ccc3c(c2)OCO3)C1` (configuration not stated), the cytotoxicity at 10 µM is -102%.

As to `Cc1cc(C(=O)Nc2ccc(-c3nnc(N(C)C)o3)cc2)oc1C`, the cytotoxicity at 10 µM was found to be 0.11%.

For `CCc1nccn1C1CCCN(C(=O)c2ccc(C(N)=O)cn2)C1` (configuration not stated), the cytotoxicity at 10 µM was determined as 1.89%.

Regarding `Cc1ccc(C(=O)N(C)Cc2csc(Br)c2)c(=O)[nH]1`, the cytotoxicity at 10 µM stood at 15.3%.

Take `Cc1cc(N2CCC(N(C)C(=O)c3cccs3)CC2)nc(C)n1`: the cytotoxicity at 10 µM worked out at 6.74%.

For `NC(=O)c1ccc(CN2CCCC(N3CCCCCC3)C2)cc1` (configuration not stated), the cytotoxicity at 10 µM is -6.46%.

Regarding `N#Cc1cccnc1N1CCC(c2nc(C(F)(F)F)c[nH]2)CC1`, the cytotoxicity at 10 µM turned out to be 2.74%.

Consider `CN1CCN(S(C)(=O)=O)c2ccc(F)cc21`, for which the cytotoxicity at 10 µM is -4.12%.

Consider `O=C(C[S+]([O-])Cc1ccc(Cl)cc1Cl)N1CCc2sccc2C1` (configuration not stated), for which the cytotoxicity at 10 µM is 2.13%.

For the molecule `O=C(NCCC1CCN(CC(F)(F)F)CC1)C1COCCO1` (configuration not stated), the cytotoxicity at 10 µM amounted to 1.38%.

Take `O=C(C[S+]([O-])Cc1cccc(C(F)(F)F)c1)NC1CCCC1` (configuration not stated): the cytotoxicity at 10 µM worked out at 7.72%.

`Cc1noc(CNC(=O)C(C)(C)NC(=O)OC(C)(C)C)n1`: the cytotoxicity at 10 µM turned out to be 13.9%.

On to `Cc1cc(NCc2cccc(C#N)c2)ccc1C(=O)N(C)C`, for which the cytotoxicity at 10 µM was determined as 7.06%.

Take `O=C(CN1CCCC(c2ccn[nH]2)C1)N1CCCc2ccccc21` (configuration not stated): the cytotoxicity at 10 µM is -3.41%.

Consider `Cc1cc(C(=O)Nc2ccc(N3CCCC3)cn2)ccc1-n1cncn1`, for which the cytotoxicity at 10 µM is 19.8%.

With `CC(C)(NS(C)(=O)=O)c1nc(-c2ccncc2)no1`, the cytotoxicity at 10 µM amounted to 12.9%.

Regarding `COc1ccc(CNCC2CC2)cc1F`, the cytotoxicity at 10 µM is -22%.

Consider `CC(C)C(C(=O)N1CCN(c2ccncc2)CC1)n1cncn1` (configuration not stated), for which the cytotoxicity at 10 µM is -9.35%.

`Cc1cc(C(=O)N2CCCC2c2nnc3n2CCCCC3)no1` (configuration not stated): the cytotoxicity at 10 µM was -14%.

Consider `CC(C)(C(=O)NCC(N)=O)c1ccccc1F`, for which the cytotoxicity at 10 µM was -5.33%.

As to `Cc1nsc(NC(=O)NC2(CN3CCCCC3)CCCCC2)n1`, the cytotoxicity at 10 µM turned out to be 10.6%.

As to `CC[C@@]1(O)CCN(C(=O)CCNC(=O)c2ccc(F)cc2)C[C@H]1O`, the cytotoxicity at 10 µM worked out at 0.0652%.

For the molecule `CC(C)c1cc(NCC2(N3CCOCC3)CCCCC2)ncn1`, the cytotoxicity at 10 µM was -12.8%.

Consider `COCCc1noc(-c2cn(Cc3ccc(OC)cc3)nn2)n1`, for which the cytotoxicity at 10 µM came to 5.07%.

`CC(O)c1cn(CC2CCN(C(=O)CN3CCCC3=O)CC2)nn1` (configuration not stated): the cytotoxicity at 10 µM stood at 2.31%.

As to `Cc1nonc1CN(C)Cc1c[nH]nc1-c1ccc(F)cc1F`, the cytotoxicity at 10 µM turned out to be 11.9%.

Consider `CCc1ccc(CN2CCOC(Cc3cccc(F)c3)C2)nc1` (configuration not stated), for which the cytotoxicity at 10 µM was -2.33%.

`CCn1c(C2CCCN(C(=O)c3ccc[nH]3)C2)nn(CCN(C)C)c1=O` (configuration not stated): the cytotoxicity at 10 µM was found to be 2.67%.

`COc1cccc(C(=O)N2CCc3c(nc(N)[nH]c3=O)C2)c1C`: the cytotoxicity at 10 µM was found to be 1.96%.

Turning to `O=C(c1c[nH]c(=O)[nH]c1=O)N1CCCC(c2nccn2CC2CCC2)C1` (configuration not stated), the cytotoxicity at 10 µM was -3.67%.

`Cc1ccccc1C(C(=O)NCCn1cccc1)N(C)C` (configuration not stated): the cytotoxicity at 10 µM came to 7.62%.

Take `CC(C)N1CCOC(CC(=O)N2CCCN(c3ccc(F)cc3)CC2)C1` (configuration not stated): the cytotoxicity at 10 µM is -4.66%.

For `CCn1ccnc1CN(C)Cc1nc(Cc2ccccc2F)no1`, the cytotoxicity at 10 µM came to 0.686%.

As for `CCc1ccc2nc(C)cc(C(=O)N[C@@H]3C[C@@H](CO)N(C)C3)c2c1`, the cytotoxicity at 10 µM was 2.35%.

As for `Cc1cnc2c(C(=O)N(C)Cc3cc(C4CC4)[nH]n3)cnn2c1`, the cytotoxicity at 10 µM was -5.71%.

Regarding `N#Cc1cccc(N2CCC(CO)(CCCc3ccccc3)CC2)n1`, the cytotoxicity at 10 µM was -45.7%.

Regarding `CCn1c(C)nnc1SCCNc1cc(OC)ncn1`, the cytotoxicity at 10 µM is 5.87%.

As to `CN(C)CCCC(=O)NC1CC(C)(C)Cc2nc(C(C)(C)C)ncc21` (configuration not stated), the cytotoxicity at 10 µM came out at 15.2%.

`CC(C)N1CC(n2ccnc2-c2nccn2C)CC1=O` (configuration not stated): the cytotoxicity at 10 µM was -0.371%.

Turning to `CCC(NC1CCCC1)c1ccc(S(C)(=O)=O)cc1` (configuration not stated), the cytotoxicity at 10 µM is -3.37%.

Consider `O=C(O)[C@@H]1CN(Cc2ccc3nsnc3c2)C[C@H]1c1ccncc1`, for which the cytotoxicity at 10 µM stood at 5.4%.

Regarding `O=C(CN1CCOC1=O)N(Cc1ccccc1)Cc1nccs1`, the cytotoxicity at 10 µM worked out at 0.84%.

As for `Cc1nc(CC(=O)N2CCC[C@H]2c2nc(C(C)C)no2)cs1`, the cytotoxicity at 10 µM was -14.2%.

Consider `Cc1occc1C(=O)N1CCC2(CCC(=O)N(CC(N)=O)C2)CC1`, for which the cytotoxicity at 10 µM was -9.32%.

With `Cc1nn(C)cc1-c1cc(C(F)F)n2nc(CCC(=O)O)nc2n1`, the cytotoxicity at 10 µM is -5.44%.

Turning to `CCC(CC#N)n1ccc(C(F)(F)F)n1` (configuration not stated), the cytotoxicity at 10 µM is -8.38%.

With `CC(C)c1nccn1-c1cccc(C2CCCN2S(=O)(=O)N(C)C)n1` (configuration not stated), the cytotoxicity at 10 µM was determined as 4.26%.

As to `Cc1nc(C)n(C2CCCN(C(=O)c3ccc4[nH]nnc4c3)C2)n1` (configuration not stated), the cytotoxicity at 10 µM is -13.9%.

Take `O=C(c1ccccc1N1CCOCC1)N1CCCC(n2ccnc2)C1` (configuration not stated): the cytotoxicity at 10 µM was -10.7%.

`Cc1cc(NC(=O)NCC(O)c2ccc(F)c(F)c2)n(C)n1` (configuration not stated): the cytotoxicity at 10 µM is -21.1%.

For the molecule `COc1ccc(C)cc1CN(C)Cc1nc2c(cnn2C)c(=O)[nH]1`, the cytotoxicity at 10 µM was -5.33%.

For `O=C(CCc1cscn1)N1CCCC(n2ccnc2)C1` (configuration not stated), the cytotoxicity at 10 µM is -3.03%.

`Cc1ccc(N2CCCC(NCC(=O)NCC3CC3)C2)nn1` (configuration not stated): the cytotoxicity at 10 µM is -2.5%.

Take `COc1cccc(COCC(=O)N2CCCC(c3nncn3C)C2)c1` (configuration not stated): the cytotoxicity at 10 µM is -6.36%.

`COc1ccccc1CC1CCCN(CC(N)=O)C1` (configuration not stated): the cytotoxicity at 10 µM came to 5.68%.

In the case of `CC(C(=O)NCc1ccc(-n2cncn2)nc1)n1ccnc1` (configuration not stated), the cytotoxicity at 10 µM came to 0.409%.

In the case of `CCc1nnsc1C(=O)N1CCCN(Cc2cnn(C)c2)CC1`, the cytotoxicity at 10 µM was -2.26%.

As for `c1cnc2[nH]nc(C3CCN(Cc4ccsc4)CC3)c2c1`, the cytotoxicity at 10 µM was -27.3%.

For `CC(C)CN1CCCC2(CCN(c3ccccn3)C2)C1` (configuration not stated), the cytotoxicity at 10 µM is -1.22%.

As to `CN1CC(=O)N(c2cnn(C)c2)CC12CCN(Cc1ccccc1)C2` (configuration not stated), the cytotoxicity at 10 µM was -7.24%.

`Fc1ccc(CNCC2Cn3nncc3CO2)cc1` (configuration not stated): the cytotoxicity at 10 µM came to 7.31%.

As for `Cc1ccc(N2CCC3(CC2)CNC(=O)CO3)nn1`, the cytotoxicity at 10 µM stood at 6.07%.

Turning to `CN(C)C(=O)CN1C(=O)CO[C@@H]2CN(c3ccccn3)C[C@H]21`, the cytotoxicity at 10 µM was 12.3%.

Consider `CN1CCNC(Cc2ccc(-c3ccncc3)cc2)C1=O` (configuration not stated), for which the cytotoxicity at 10 µM is -25.8%.

Regarding `COCCN1CCOCC12CCN(C(=O)c1ccoc1)CC2`, the cytotoxicity at 10 µM was -84.6%.

With `CN1CC(=O)N(c2cccc(F)c2)CC12CCN(CCO)C2` (configuration not stated), the cytotoxicity at 10 µM is -82.1%.

For `Cc1nnc(N2CC[C@H]3O[C@H](C(=O)NCc4ccccn4)CC[C@H]32)s1`, the cytotoxicity at 10 µM is -66.4%.

Take `O=C(c1c[nH]cn1)N1CCC(F)(F)C2(CCN(c3cccc(F)c3)C2)C1` (configuration not stated): the cytotoxicity at 10 µM came out at 9.58%.

Turning to `CN(C)S(=O)(=O)N1CC[C@]2(C[C@@H](Oc3cccnc3)CO2)C1`, the cytotoxicity at 10 µM is -76.3%.

Take `COc1ccc(C2c3c(N)nc(SC)nc3N=C3CCCC(=O)C32)cc1` (configuration not stated): the cytotoxicity at 10 µM is -18.7%.
